ABHD5-PLIN5 inh – ABHD5-PLIN5 interaction inhibitors, primary screen, cell lysate, split luciferase complementation, luminescence; Split G. princeps luciferase complementation, 4 h; inhibition, % at 4 µM; 360,000 compounds, 0.78% hits; AID 602281, 2012;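 active = inhibition above the mean inhibition across every tested compound plus 3 SD, cut at about 22% in these data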;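 note: 0% = DMSO only wells and the 100% control is not disclosed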
Beta2AR agonist – beta2AR agonists driving receptor internalization, primary screen, cell-based, FAP fluorogen, flow cytometry; response, % (test concentration not listed); AID 504454, 2011; Am2.2-beta2AR cells; 340,000 compounds, 0.43% hits; Beta-2 adrenergic receptor (Homo sapiens), P07550;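 active = response above a set limit, near 3 SD of response in nonfluorescent compounds, cut at about 42% in these data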
Target sequence (P07550 whole entry, looked up): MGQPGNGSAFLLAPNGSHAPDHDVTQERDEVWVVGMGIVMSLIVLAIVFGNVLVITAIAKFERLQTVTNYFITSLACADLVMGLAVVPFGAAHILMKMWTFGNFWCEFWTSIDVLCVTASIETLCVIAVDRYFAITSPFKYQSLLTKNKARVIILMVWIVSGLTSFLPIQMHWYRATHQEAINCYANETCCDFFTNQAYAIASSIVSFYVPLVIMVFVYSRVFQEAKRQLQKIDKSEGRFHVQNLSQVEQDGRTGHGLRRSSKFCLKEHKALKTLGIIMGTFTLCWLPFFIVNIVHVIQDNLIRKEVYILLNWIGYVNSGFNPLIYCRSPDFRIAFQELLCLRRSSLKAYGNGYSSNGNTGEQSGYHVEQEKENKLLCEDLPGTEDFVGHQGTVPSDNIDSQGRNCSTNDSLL
Dynein transport – inhibitors of GR-EGFP nuclear translocation, primary screen, dynein cargo transport inhibitor project, imaging, high-content, 3617.4 mouse cells. test concentration mostly 20 µM; stimulated with dexamethasone, 1 µM; active compounds read low. 220,000 compounds, 0.47% hits. z-score, hits read low;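 active = plate z-score of nuclear minus cytoplasmic receptor signal below a set negative limit, without overly bright fluorescence or cell loss, cut at about -3.5 in these data, passing the limit was not always enough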;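 note: z-score of nuclear minus cytoplasmic ring GR-EGFP intensity difference per well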
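medium = tetracycline-free induction medium containing charcoal-stripped FBS | also added = 1.0 µM final dexamethasone stimulus | schedule = 48 h induction, 1 h compound, 30 min dex at 37 °C | technique = fixed, Hoechst-stained cells imaged at 10x for EGFP | measure = GR-EGFP nuclear translocation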
TLR4 MyD88 comp – inhibitors of TLR4-MyD88 association in cells, primary screen, cell-based, HeLa CL3-4, BLA complementation, FRET ratio; Toll-like receptor 4 (Homo sapiens) + Myeloid differentiation primary response protein …; HeLa CL3-4 TLR4/MyD88 BLA complementation; inhibition, % at 8.4 µM; 200,000 compounds, 0.18% hits; AID 861, 2007; in the data active = inhibition above about 25%;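 note: 0% = vehicle and 100% = reference inhibitor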
TLR9-MyD88 block – inhibitors of TLR9-MyD88 association in cells, primary screen, cell-based, CHO, BLA complementation, fluorescence | inhibition, % at 4.98 µM | CCF4 FRET ratio | Toll-like receptor 9 (Homo sapiens) + Myeloid differentiation primary response protein … | 340,000 compounds, 0.21% hits | AID 504734, 2011;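 active = inhibition above the mean over all tested compounds plus 3 SD, cut at about 21% in these data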;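 note: 0% = DMSO only wells and 100% = clavulanate BLA inhibitor control wells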
NOD2-RIPK2 inh – NOD2-RIPK2 binding disruptors in cells, primary screen, fluorescence, CHO cells, BLA complementation; inhibition, % at 4.98 µM; Receptor-interacting serine/threonine-protein kinase 2 (Homo sapiens), O43353; CCF4 ratio; 360,000 compounds, 0.38% hits; in the data active = inhibition above about 21%;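 note: 0% = vehicle only and 100% = reference blocker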
NOD2-RIPK2 conf – NOD2-RIPK2 binding disruptors, retest, confirmation, fluorescence, CHO cells, BLA complementation, triplicate; shares compounds with NOD2-RIPK2 inh; CCF4 FRET; inhibition, % at 4.98 µM; 1,200 compounds, 70% hits; AID 624370, 2012;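 active = mean inhibition across replicates above a set limit taken from the earlier primary screen, cut at about 21% in these data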;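 note: 0% = DMSO-only wells and the high end = clavulanate BLA-blocked wells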
BLA counter – hits BLA reporter in NOD2-RIPK2 inhibitor counterscreen | 1,200 compounds, 57% hits | shares compounds with NOD2-RIPK2 inh | inhibition, % at 4.98 µM | CHO BLA reporter, CCF4 FRET ratio;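 active = mean inhibition above the low-control mean inhibition plus three low-control SD, cut at about 11% in these data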;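 note: 0% = DMSO only wells and 100% = clavulanate high control wells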
* marks the source's active call; other numbers are inactive results; / = no result given. An excerpt weighted towards active compounds, which were near 1.6% of everything screened.

SMILES | ABHD5-PLIN5 inh | Beta2AR agonist | Dynein transport | TLR4 MyD88 comp | TLR9-MyD88 block | NOD2-RIPK2 inh | NOD2-RIPK2 conf | BLA counter
Cn1c(SCC(=O)NNC(=O)Nc2ccccc2)nnc1-c1ccccc1 | -5 | -5 | -0.46 | / | 15 | 24* | 11 | 10
COc1ccc(NC(=O)C(C2CC2)n2c(=O)c(-c3cc4ccccc4[nH]3)nc3ccccc32)cc1 (configuration not stated) | -11 | / | / | / | / | 46* | 40* | 67*
O=C(Nc1ccccc1)c1ccc(OC(=O)c2cc3ccccc3o2)cc1 | 1 | 13 | 0.37 | 0 | -5 | -8 | / | /
CN(Cc1cc(Cl)cc(Cl)c1)[C@H]1C[C@H]2c3[nH]c4ccccc4c3CCN2C(=O)[C@H]1CO | 6 | / | / | / | -5 | 0 | / | /
COc1ccc(C(C(=O)NC2CCCCC2)n2c(=O)c(-c3cc4ccccc4[nH]3)nc3ccccc32)cc1 (configuration not stated) | -3 | / | / | / | / | 44* | 41* | 65*
C/C(=N\Nc1ccc([N+](=O)[O-])cc1)c1cccc(N)c1 | 11 | 2 | -0.46 | 5 | 11 | 24* | 19 | 21*
N#C/C(=C\c1cccn1S(=O)(=O)c1cccc(C#N)c1)S(=O)(=O)c1ccc(F)cc1 | -6 | / | / | / | / | 9 | / | /
COc1ccc(/C=C2\SC(=S)NC2=O)cc1OS(=O)(=O)c1ccc(NC(C)=O)cc1 | 9 | 15 | -0.64 | -21 | -1 | -15 | / | /
COC(=O)[C@@]12C[C@@H](CC(=O)NCc3ccc(OC)c(OC)c3)C(=O)N(Cc3ccccc3)C1=CCC(C)(C)C2 | 2 | / | / | / | / | -17 | / | /
CC(C)N1CCC(C)(C(=O)Nc2cccc(Oc3ccccc3)c2)C1 (configuration not stated) | 4 | / | / | / | / | 8 | / | /
O=C(NCc1ccco1)C(=O)c1c[nH]c2ccccc12 | 0 | -1 | -0.44 | 8 | 1 | 32* | -2 | -4
O=c1c(-c2cc3ccccc3[nH]2)nc2ccccc2n1C(CCc1ccccc1)c1nc2ccccc2[nH]1 (configuration not stated) | -10 | / | / | / | / | 38* | 36* | 62*
C/C(=N\NC(=O)c1ccncc1)c1ccc(N2CCOCC2)cc1 | 1 | 4 | / | / | -1 | -13 | / | /
O=C(/C=C/c1ccccc1)c1c[nH]c2ccccc12 | 1 | 4 | -0.69 | / | -2 | 3 | / | /
N#Cc1ccc(C(C(=O)NC2CCCCC2)n2c(=O)c(-c3cc4ccccc4[nH]3)nc3ccccc32)cc1 (configuration not stated) | -7 | / | / | / | / | 54* | 50* | 71*
COc1ccccc1-c1cc(C(F)(F)F)nc(S(=O)(=O)CCCC(=O)O)n1 | 14 | -3 | -1.2 | -5 | -8 | -2 | / | /
Cc1cc(C)c2c(N)c(S(=O)(=O)Cc3ccccc3)sc2n1 | 1 | -14 | 0.46 | -6 | -7 | 3 | / | /
O=C(C[C@H]1CC[C@H]2[C@@H](COC[C@@H](O)CN2Cc2cc(F)ccc2F)O1)NCc1ccc(Cl)cc1 | 0 | / | / | / | / | -4 | / | /
Cc1cccc(CSCC(=O)N2CCN(S(=O)(=O)c3ccccc3C#N)CC2)c1 | -4 | / | / | / | -3 | -13 | / | /
CC(C)C[C@H]1CNC(=O)C(=O)N1C[C@H]1CCCN1C[C@H](CC(C)C)N1C[C@H](Cc2ccccc2)N(CCc2ccccc2)C(=O)C1=O | -3 | / | / | / | / | -12 | / | /
Cc1cc(C)c(NC(=O)C2CCN(c3cnccn3)CC2)c(C)c1 | -1 | 4 | 2.6 | 0 | -11 | 28* | -8 | -2
O=[N+]([O-])c1ccc(N2CCN(c3ccc(Cl)nn3)CC2)c(Cl)c1 | 2 | -4 | 1.3 | 0 | 5 | 0 | / | /
COC(=O)[C@@]12C[C@@H](CC(=O)N3CCSCC3)C(=O)N(Cc3ccc4c(c3)OCO4)C1=CCC(C)(C)C2 | 7 | / | / | / | / | 6 | / | /
CN(C)c1ccc(/C=C2\SC(=O)N(CCc3nnc(N)s3)C2=O)cc1 | 12 | -11 | 1.8 | / | 5 | 24* | 22* | 13*
CC1(C(=O)NS(=O)(=O)c2ccccc2Cl)CCN1C(=O)Cc1cccc2ccccc12 (configuration not stated) | 0 | / | / | / | / | -2 | / | /
SMILES | ABHD5-PLIN5 inh | Beta2AR agonist | Dynein transport | TLR4 MyD88 comp | TLR9-MyD88 block | NOD2-RIPK2 inh | NOD2-RIPK2 conf | BLA counter
C=C1CC(Cn2cc(Br)c(=O)[nH]c2=O)(c2ccc(-c3ccccc3)cc2)OC1=O (configuration not stated) | 54* | 51* | / | / | 9 | 79* | 71* | 8
Cc1cc([N+](=O)[O-])ccc1-c1ccc(/C=N/NC(=O)c2ccc(Br)o2)o1 | 10 | 8 | / | / | 1 | 40* | 32* | 48*
CSCCC(c1nc2ccccc2[nH]1)n1c(=O)c(-c2cc3ccccc3[nH]2)nc2ccccc21 (configuration not stated) | 2 | / | / | / | / | 40* | 35* | 59*
O=CNc1cc(-c2ccc(C(=O)NC3CC3)cc2)cn2c(-c3ccc(F)cc3)cnc12 | 9 | / | / | / | / | -4 | / | /
O=C(Cn1ncc2c1-c1ccccc1OC2)N1CCN(Cc2ccccc2)CC1 | -1 | -3 | -0.054 | / | -4 | 3 | / | /
Cc1cccc(NS(=O)(=O)c2cc([N+](=O)[O-])ccc2C)n1 | -7 | 3 | -1.2 | 7 | 10 | 42* | -2 | -5
CN(C)S(=O)(=O)n1cnc(-c2ccccc2)c1-c1ccccc1 | 0 | 3 | -0.27 | -2 | -4 | 35* | 2 | -2
Cc1ccc(C(=O)c2sc3nsc(C)c3c2N)cc1 | -9 | -4 | -0.54 | 5 | 17 | 24* | 23* | 26*
CCOC(=O)c1c(SCCN2CCCC2)n(-c2ccccc2)c(=S)n(-c2ccccc2)c1=O | 22* | 53* | / | / | 8 | 89* | 86* | 5
CCOC(=O)C1=C(Nc2ccc(OC)cc2)C(N)=NC1=N | 0 | / | / | / | 8 | 0 | / | /
